Test results from PubChem BioAssay.
The source made the active and inactive calls.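 How the source made its calls, unless noted: active means viability at or under a set limit in both replicates, limit being median viability minus 3 SD (cut at about 48% in these data, passing the limit was not always enough); inconclusive means at or under the limit in just one replicate; inactive means at or above the limit in both replicates.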

Experiments:
[1] = reduced viability of SK-BR-3 breast cancer cells – cell-based, 24 h, human, pilot screen (AID 572;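 active means viability at or below 10% of carrier control in both of two separate runs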;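 further: compound exposure lasted between 18 and 24 h rather than exactly 24 h; 100% = carrier-treated control wells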); settings: SK-BR-3 viability, CellTiter-Glo luminescence, at 10 µM, stronger effect = lower value
[2] = HUVEC growth inhibition – cell-based, human, primary screen (AID 575;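 active means viability at or below 30% in both replicate assays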;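 further: 100% = median of untreated cell wells with 0.1% DMSO on each plate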); settings: HUVEC proliferation, CellTiter-Glo luminescence, 72 h; at 10 µM; stronger effect = lower value
Outline: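 Test system: primary human umbilical vein endothelial cells. Quantity: 1250 cells/well. Compound: single 10 µM dose, 0.1% DMSO, from 5x medium stock. Timing: 72 h treatment at 37 °C. Detection: ATP-based CellTiter-Glo luminescent read. Benchmarks: vehicle and MePR control wells. Format: 384-well plates coated with collagen.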

[3] = H69AR cell proliferation blockers – human, duplicate replicates, primary screen (AID 580); settings: H69AR lung tumor cells viability, ATP luminescence, 72 h; at 10 µM; stronger effect = lower value;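 further: 100% = mean luminescence of untreated wells and 0% = no signal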
[4] = MRP1 drug-resistance reversers in H69AR cells – cell-based, doxorubicin co-treatment, pilot screen (AID 601;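 active means viability loss from added drug above about 55%, and viability with drug at most 40%, in both replicates, limit read from the data, passing the limit was not always enough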); settings: CellTiter-Glo, 72 h, at 10 µM; for differential viability (reversal): stronger effect = higher value
[5] = yeast transport mutant growth inhibition pilot in 384-well plates, post-Golgi transport modulator project (AID 636; in the data active means inhibition above about 31%); settings: absorbance 615 nm, about 18 h, stronger effect = higher value
[6] = growth suppression of yeast trafficking mutant, preliminary HTS, modulators of trafficking downstream of Golgi apparatus project, 1536-format plate, OD 615 nm (AID 637; in the data active means inhibition above about 30%); settings: yeast transport mutant growth, absorbance 615 nm, 18 h; stronger effect = higher value
[7] = H69AR cells + 2 uM doxorubicin, measured here: viability with 2 uM doxorubicin, stronger effect = lower value
[8] = H69AR cells, compound alone cytotoxicity

Compound	viability [1]	viability [2]	viability [3]	differential viability (reversal) ([4]; H69AR cells + 2 uM doxorubicin)	viability [4, 7] [%]	viability [4, 8] [%]	inhibition [5]	inhibition [6]
Cc1cc(O)c(NC(=O)c2ccc(Br)o2)cc1C	98% (inactive)	71% (inactive)	73.2% (inactive)	-15% (inactive)	88.2	73.2	-6.08% (inactive)	1.5% (inactive)
COc1ccc(NC(=O)Nc2ccccc2C)c(OC)c1	93% (inactive)	95.1% (inactive)	89% (inactive)	20.8% (inactive)	68.2	89	-4.8% (inactive)	-1.09% (inactive)
CCCCOc1ccc(N(CC(=O)NC2CCCC2)C(=O)CCC(=O)Nc2ccccn2)cc1	101% (inactive)	71.7% (inactive)	69.4% (inactive)	5% (inactive)	64.4	69.4	-1.3% (inactive)	2.95% (inactive)
COC(=O)C1CCN(C(=O)CN2C(=O)NC(CCc3ccccc3)C2=O)CC1 (stereo unspecified)	119% (inactive)	94.2% (inactive)	91.7% (inactive)	0.73% (inactive)	90.9	91.7	-1.92% (inactive)	3.87% (inactive)
CN(C(=O)C1CCCO1)c1nnc(-c2ccncc2)s1 (stereo unspecified)	81% (inactive)	111% (inactive)	100% (inactive)	7.37% (inactive)	92.7	100	-3.24% (inactive)	-1.82% (inactive)
CCOC(=O)c1cc2sc(C)cc2n1CC(=O)Nc1cccc(C)c1C	90% (inactive)	99.2% (inactive)	91.2% (inactive)	-3.05% (inactive)	94.2	91.2	-5.81% (inactive)	-5.82% (inactive)
S=C(c1ccc(N2CCOCC2)cc1)N1CCCCC1	103% (inactive)	105% (inactive)	93.5% (inactive)	4.23% (inactive)	89.2	93.5	-5.48% (inactive)	-8.87% (inactive)
Cc1sc2ncnc(Oc3ccc(-n4ccnc4)cc3)c2c1C	88% (inactive)	102% (inactive)	87.2% (inactive)	-15.1% (inactive)	102	87.2	-8.77% (inactive)	3.27% (inactive)
COc1ccc(OC)c(S(=O)(=O)Nc2ccccc2SC)c1	72% (inactive)	83.7% (inactive)	100% (inactive)	18.9% (inactive)	81	100	-5.34% (inactive)	-1.45% (inactive)
Cc1nnc(SCCn2c(Br)nc3c2c(=O)n(C)c(=O)n3C)s1	95% (inactive)	106% (inactive)	98.2% (inactive)	0.705% (inactive)	97.5	98.2	-1.76% (inactive)	-5.09% (inactive)
CCCCn1cnc2c(c1=O)c1nc3ccccc3nc1n2Cc1ccc2c(c1)OCO2	85% (inactive)	85.9% (inactive)	68.9% (inactive)	-5.45% (inactive)	74.3	68.9	-5.14% (inactive)	-1.82% (inactive)
Cc1cc(C(=O)COC(=O)c2n[nH]c3ccccc23)c(C)n1C	83% (inactive)	90.4% (inactive)	88.6% (inactive)	5.96% (inactive)	82.6	88.6	-9.18% (inactive)	-4% (inactive)
CS(=O)(=O)N(CC(=O)N1CCCCCC1)c1ccc(Br)cc1	86% (inactive)	96.5% (inactive)	97.9% (inactive)	17.2% (inactive)	80.6	97.9	-7.47% (inactive)	-10% (inactive)
COc1ccc(OCCOC(=O)c2cccc(-n3cnnn3)c2)cc1	90% (inactive)	107% (inactive)	100% (inactive)	7.56% (inactive)	92.6	100	-8.36% (inactive)	1.64% (inactive)
CCOC(=O)c1cc(CC)sc1NC(=O)COC	104% (inactive)	89.4% (inactive)	88.8% (inactive)	2.66% (inactive)	86.2	88.8	-7.07% (inactive)	0.18% (inactive)
O=C(OCC(=O)c1ccccc1Br)c1ccccn1	142% (inactive)	89.8% (inactive)	86.8% (inactive)	5.17% (inactive)	81.7	86.8	-3.77% (inactive)	-1.64% (inactive)
Cc1csc(NC(=O)CCn2c(=O)oc3ccccc32)n1	91% (inactive)	98.8% (inactive)	94.4% (inactive)	9.97% (inactive)	84.5	94.4	-5.95% (inactive)	1.45% (inactive)
Cc1[nH]nc(-c2ccc(O)c(C)c2O)c1-c1cnn(-c2ccccc2)c1	93% (inactive)	85.4% (inactive)	94.2% (inactive)	12% (inactive)	82.1	94.2	-4.52% (inactive)	-3.27% (inactive)
O=C(CN1CCN(Cc2ccccc2)CC1)Nc1ccc(Cl)cn1	94% (inactive)	88.8% (inactive)	85.1% (inactive)	-1.43% (inactive)	86.5	85.1	-8.08% (inactive)	4.35% (inactive)

Compound	viability [1]	viability [2]	viability [3]	differential viability (reversal) ([4]; H69AR cells + 2 uM doxorubicin)	viability [4, 7] [%]	viability [4, 8] [%]	inhibition [5]	inhibition [6]
CC(C)NCC(O)COc1ccc(CC(N)=O)cc1 (stereo unspecified)	88% (inactive)	87.5% (inactive)	88.1% (inactive)	-0.64% (inactive)	88.7	88.1	1.95% (inactive)	-2.67% (inactive)
Cc1cc(Cl)ccc1OCC(=O)Nn1c(C)ccc1C	68% (inactive)	101% (inactive)	94% (inactive)	11.1% (inactive)	82.9	94	-1.37% (inactive)	-4.68% (inactive)
C=CCc1ccccc1OCC(O)CNC(C)C (stereo unspecified)	82% (inactive)	70.1% (inactive)	91.3% (inactive)	-8.68% (inactive)	100	91.3	-2.34% (inactive)	1.67% (inactive)
O=C(Cn1c(=O)oc2ccccc21)N1CCN(c2ccccc2)CC1	94% (inactive)	104% (inactive)	88.8% (inactive)	-3.33% (inactive)	92.1	88.8	-8.63% (inactive)	8.18% (inactive)
NS(=O)(=O)c1cc2c(cc1Cl)NCNS2(=O)=O	73% (inactive)	97.2% (inactive)	91.3% (inactive)	-5.11% (inactive)	96.4	91.3	0.65% (inactive)	1.17% (inactive)
CCn1c(Cc2ccccc2)nnc1SCC(=O)Nc1cc(C)on1	109% (inactive)	114% (inactive)	98.7% (inactive)	7.78% (inactive)	91	98.7	-5.06% (inactive)	-2.95% (inactive)
CC(=O)OC(C)C[N+](C)(C)C (stereo unspecified)	103% (inactive)	86.7% (inactive)	104% (inactive)	14.9% (inactive)	89.3	104	-5.97% (inactive)	3.5% (inactive)
COc1cc(C2N=C(c3ccccc3)NO2)cc(Br)c1O (stereo unspecified)	90% (inactive)	87.5% (inactive)	84.8% (inactive)	-4.25% (inactive)	89	84.8	-3.12% (inactive)	-10% (inactive)
Cc1cc(NC(=O)CSc2nc(C3CC3)nc3sc4c(c23)CCC(C)C4)no1 (stereo unspecified)	90% (inactive)	108% (inactive)	102% (inactive)	15.6% (inactive)	86.4	102	-5.2% (inactive)	-0.18% (inactive)
COc1ccc(OCC(=O)Nc2ccc(N3CCOCC3)c(Cl)c2)cc1	99% (inactive)	96.1% (inactive)	90.3% (inactive)	2.16% (inactive)	88.2	90.3	-4.25% (inactive)	-2.1% (inactive)
CC(C)(C)NC(=O)CN(Cc1cccs1)C(=O)c1csnn1	96% (inactive)	99.7% (inactive)	105% (inactive)	-2.3% (inactive)	108	105	-7.12% (inactive)	-0.36% (inactive)
Cc1cc(C)n(-c2nc3c(c(=O)[nH]c(=O)n3C)n2Cc2ccc(F)cc2)n1	93% (inactive)	113% (inactive)	96.5% (inactive)	8.69% (inactive)	87.8	96.5	-4.19% (inactive)	-1.45% (inactive)
CN(CC(=O)Nc1ccc(F)c(Cl)c1)S(=O)(=O)c1cccc2nsnc12	99% (inactive)	74.3% (inactive)	90.1% (inactive)	8.32% (inactive)	81.8	90.1	-2.3% (inactive)	-1.09% (inactive)
CCN(CC)CCn1c(OC)cc(=O)[nH]c1=O	93% (inactive)	104% (inactive)	101% (inactive)	0.635% (inactive)	99.9	101	-10% (inactive)	-0.97% (inactive)
O=C(C1CCCO1)N1CCN(S(=O)(=O)c2ccccc2)CC1 (stereo unspecified)	79% (inactive)	98.1% (inactive)	99.1% (inactive)	-6.22% (inactive)	105	99.1	-6.3% (inactive)	3.27% (inactive)
CCOC(=O)C1=C(C)NC(C)=C(C(=O)OC)C1c1cccc(Cl)c1Cl (stereo unspecified)	86% (inactive)	11.2% (active)	72% (inactive)	4.92% (inactive)	67.1	72	11.3% (inactive)	13.2% (inactive)
CC(=O)c1c(O)cc(C)n(Nc2nc(C)cc(C)n2)c1=O	91% (inactive)	84.6% (inactive)	71.9% (inactive)	-28.5% (inactive)	100	71.9	-4.05% (inactive)	-0.73% (inactive)
COC(=O)CSc1nnc(-c2ccc(OC)cc2OC)o1	77% (inactive)	93.1% (inactive)	109% (inactive)	16.5% (inactive)	92.8	109	-2.67% (inactive)	-5.64% (inactive)
